# ABCB1 inh: blocks JC-1 efflux by human ABCB1 transporter; CCRF-Adr cells, flow cytometry; inhibition, % at 6.6 µM; 0.067% of 190,000 active; AID 1326; in the data active means inhibition above about 40%;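 further: 0% = vehicle and 100% = reference inhibitor; higher value means more JC-1 retained so stronger ABCB1 efflux block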
# ROMK mod: modulators of human ROMK potassium channel. P48048. Tet-inducible ROMK, thallium flux fluorescence; actives lie on both sides. B-score at 10 µM. 2% of 130,000 active. AID 1918;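 active means signal ratio slope over the read window, or its plate-corrected B-score, at least 3 SD from the plate mean, either direction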;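 further: B-score of the F/F0 ratio slope over 7 to 12 s after thallium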
# ABCG2 block: blocks JC-1 efflux by human ABCG2 transporter | IgMXP3 cells, flow cytometry | inhibition, % at 6.6 µM | 0.1% of 190,000 active | AID 1325;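 active means inhibition above 80%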;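 further: 0% = DMSO and 100% = nicardipine control wells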
# Target sequence (Q9UNQ0 whole entry, looked up): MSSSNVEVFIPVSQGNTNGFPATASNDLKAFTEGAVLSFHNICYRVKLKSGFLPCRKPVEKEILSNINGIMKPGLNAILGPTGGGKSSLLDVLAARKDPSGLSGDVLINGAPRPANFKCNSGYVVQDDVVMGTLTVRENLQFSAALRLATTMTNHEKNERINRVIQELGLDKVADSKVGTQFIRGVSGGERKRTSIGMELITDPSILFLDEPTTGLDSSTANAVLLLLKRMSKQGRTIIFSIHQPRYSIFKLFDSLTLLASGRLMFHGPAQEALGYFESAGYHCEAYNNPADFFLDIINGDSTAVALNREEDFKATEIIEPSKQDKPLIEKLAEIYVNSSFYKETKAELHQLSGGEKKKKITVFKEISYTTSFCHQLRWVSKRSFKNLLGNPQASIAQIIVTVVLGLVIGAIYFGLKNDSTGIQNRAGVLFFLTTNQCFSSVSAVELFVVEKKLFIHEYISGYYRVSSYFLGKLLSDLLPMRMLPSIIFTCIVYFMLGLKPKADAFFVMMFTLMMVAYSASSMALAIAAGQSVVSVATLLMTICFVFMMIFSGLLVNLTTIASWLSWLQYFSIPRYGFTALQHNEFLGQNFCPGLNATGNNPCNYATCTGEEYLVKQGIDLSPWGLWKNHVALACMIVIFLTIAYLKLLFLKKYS
#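 Assay system – ABCG2 IgMXP3 and barcoded ABCB1 CCRF-Adr cell mix · Input – 3 million cells/mL in well · Reagent – JC-1 fluorescent substrate · Compound – single test compound dose, 6.6 µM final · Timing – 10 min exposure at 25 °C with rotation, no wash · Detection – flow cytometry of retained JC-1 fluorescence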
# Ins promoter up: MIN6 insulin promoter up-regulation | MIN6 insulin promoter-GFP reporter, high-content imaging; stronger effect = higher value | z-score at 5 µM | 0.3% of 190,000 active | AID 1625;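 active means z-score above 3 at 5 µM with at least 500 cells counted in the well; inconclusive means wells under 500 cells, flagged as cytotoxic or low count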
# Autophagy mod: modulators of autophagy; MEF GFP-LC3 puncta imaging; test concentration mostly 10 µM; calls only at 10 µM (by protocol); 0.98% of 190,000 active; AID 463193;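 active means percentage of spot-positive cells more than 3 SD above its plate mean, without a fluorescence outlier flag or 80% toxicity; inconclusive means no clear call, values can overlap the other calls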;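 further: spot-positive cell cutoff set from DMSO-treated cells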
# sdo1 growth: compounds rescuing growth of sdo1-depleted yeast, bone marrow failure model; S. cerevisiae sdo1-depleted JHY4D growth rescue, OD600 30 h; stronger effect = higher value; pdr5 snq2 efflux-pump mutant strain; z-score at 10 µM; 0.21% of 140,000 active;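 active means z-score above 3 at both the 24 hr and the 30 hr optical density reads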;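 further: z-score against mean and SD of all compound wells on the same plate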
# ROMK hit retest: confirmation of human ROMK potassium channel modulators. shares compounds with ROMK mod. ROMK thallium flux, fluorescence ratio; stronger effect = lower value. normalized thallium flux (F/F0 slope) at 10 µM. 54% of 3,000 active. AID 1917;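 active means Flux at 10 µM at least 3 SD below or above vehicle control mean in one or both replicates; inconclusive means no clear call, values can overlap the other calls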
# * hit, by the source's call; i = inactive; ? = inconclusive; / = no result shown; + = active, no number. The list is not random: actives were taken first. Their share in the collection is about 2.3%.
SMILES,ABCB1 inh,ROMK mod,ABCG2 block,Ins promoter up,Autophagy mod,sdo1 growth,ROMK hit retest
CC(=O)Nc1ccc(S(=O)(=O)Nc2cccc(NC(=O)c3ccco3)c2)cc1,-1,-0.48,-1,0.56,i,/,/
Cc1cc(=O)oc2cc(NC(=S)NCc3ccccn3)ccc12,0,-6.6*,9,-0.37,i,/,0.047*
Cc1ccc(C(=O)c2cc([N+](=O)[O-])ccc2N2CCCCC2)c(C)c1,0,2.7*,-3,-1.3,i,-0.73,0.083
C=CCOC(=O)C1C(=O)CC(C)(O)C(C(=O)OCC=C)C1c1ccc(OC)cc1 (stereo not drawn),-7,1.2*,-8,0.18,i,-0.63,0.075
Cc1cc(NC(=O)CSc2nnc(-c3ccco3)o2)no1,0,/,5,0.95,i,-0.49,/
CC(=O)c1cccc(NC(=O)/C=C/c2ccc([N+](=O)[O-])s2)c1,0,0.63,5,?,i,/,/
Cc1ccc(CC(=O)NC2CCSC2=O)cc1 (stereo not drawn),0,2.2,-1,/,i,/,/
COc1cc(C(C(=O)NC2CCCCC2)N(Cc2ccco2)C(=O)c2cnccn2)cc(OC)c1OC (stereo not drawn),0,-13*,-1,0.84,i,/,0.082
COC(=O)c1cc(C(=O)N2CCN(c3cccc(Cl)c3)CC2)cc([N+](=O)[O-])c1,1,3.7*,3,0.74,i,/,?
CCN(CC)c1ccc(/C=c2\sc3nc4ccccc4n3c2=O)c(O)c1,0,-4.8*,0,2.9,i,/,0.03*
CCCCN(C(=S)Nc1cccc(C)c1C)c1c(N)n(CCC)c(=O)[nH]c1=O,1,-0.69,1,-0.4,i,/,/
Cc1ccc(OCCCN2CCCC2)c(C)c1,0,-0.085,2,0.02,i,1,/
N#C/C(=C\c1ccc(C#N)cc1)C(=O)N1CCCC1,0,-5.1*,1,-0.51,i,/,0.04*
CC(CCc1ccccc1)NC(=O)/C=C/c1ccccc1 (stereo not drawn),0,/,6,-0.15,i,-1.1,/
Cc1ccc(Cl)cc1N1CCN(CC(=O)Nc2ccc(CN3CCCCC3)cc2)CC1,0,-4.6*,1,?,+,-0.28,0.054*
Cc1ccccc1OCCCC(=O)Nc1nccs1,1,0.17,4,-0.25,i,-0.34,/
CC1=NN(c2ccccc2)C(=O)/C1=C\c1ccc(Br)s1,0,1.3,5,/,i,-0.79,/
COC(=O)C(C)N(C(=O)c1cccc2ccccc12)c1c(C)cccc1C (stereo not drawn),0,/,2,-0.94,i,-1.8,/
O=C1CSC(c2ccccc2Cl)N1 (stereo not drawn),0,3.5*,8,/,i,/,0.089
CN(Cc1ccccc1)C(=O)C(C(=O)c1ccc(F)cc1)n1cc(Cl)ccc1=O (stereo not drawn),1,-0.33,1,-0.86,i,/,/
CC(C)(C)c1ccc(N2C(=N)SCC2=O)cc1,/,-9.3*,/,-0.09,/,/,0.041*
COc1ccc(-c2nc(-c3ccc(NC(=O)c4ccncc4)cc3)no2)cc1OC,-2,/,-5,/,/,-0.2,0.079
Cc1ccccc1NS(=O)(=O)c1cc(S(C)(=O)=O)ccc1Cl,0,0.027,1,0.12,i,0.12,0.081
O=C(/C=C/c1cccc(F)c1)N1CCc2ccccc21,0,0.43,-1,/,i,0.21,/
CCn1c(SCC(=O)O)nc2ccccc21,0,0.0018,1,0.01,i,/,/
SMILES,ABCB1 inh,ROMK mod,ABCG2 block,Ins promoter up,Autophagy mod,sdo1 growth,ROMK hit retest
CCS(=O)(=O)c1ccc(O)c(NC(=O)Nc2ccc(C(C)(C)C)cc2)c1,/,-2.5*,/,-0.36,/,/,0.08
O=C(COn1nnc2ccccc21)N1CCN(Cc2ccccc2)CC1,0,-0.64,2,0.9,i,/,/
O=C(O)c1ccc(-c2nc(-c3cccc(C(F)(F)F)c3)cs2)cc1,0,3.1*,16,-0.84,i,/,0.087
O=c1c2cc(N3CCOCC3)ccc2[nH]c(=S)n1Cc1cccc(Cl)c1,1,/,4,/,i,-1.6,0.086
Cc1cccc(OCC(O)Cn2c(=N)n(CCN3CCCCC3)c3ccccc32)c1 (stereo not drawn),1,-7.6*,2,-1.2,+,0.25,0.049*
CN(C)c1nc(OCCOC(=O)COc2ccc(Cl)cc2Cl)nc(N(C)C)n1,2,/,25,0.92,i,-0.28,/
O=C(CSc1nc2ccccc2[nH]1)N1CCN(c2ccc(F)cc2)CC1,3,0.44,25,0.33,i,-0.28,/
N#C/C(C(N)=O)=C1/CCc2ccccc2N1,0,4.7*,1,1,i,0.24,0.088
CCOc1cc(/C=N/NC(=O)c2ccc(-c3csc(Nc4ccc(C)cc4)n3)cc2)ccc1OCC(=O)O,-3,3.3*,-5,-0.54,i,/,?
COC(=O)/C(C#N)=C1/C=Cc2ccccc2N1,1,-0.67,7,0.51,i,/,/
CCc1ccc(C(=O)/C=C2\Sc3ccccc3NC2=O)cc1,-1,-0.067,-5,0.66,i,1.2,/
COc1ccc(C2C(C#N)=C(N)Oc3c2ccc2cccnc32)cc1OC (stereo not drawn),1,6.7*,15,0.38,i,/,0.077
COc1cc(/C=N/NC(=O)CN2CCCCC2)ccc1OCc1ccccc1,0,-1.9,1,0.85,i,-0.04,/
O=C(Nc1ccc(OCC(=O)N2CCC(Cc3ccccc3)CC2)cc1)c1ccco1,0,-3.1*,29,0.53,i,-1.4,0.067*
O=C(CCl)c1ccc2c(c1)CCN2C(=O)C1CC1,-1,-2.8*,-2,2,i,/,0.064*
Cc1cccc(COCC(Cc2ccccc2)N2CCN(C(=O)c3ccc(Cl)c(Cl)c3)CCC2=O)c1 (stereo not drawn),4,-2.6*,8,-0.41,i,-1.1,0.06*
COc1ccc(C(=O)COC(=O)c2ccccc2NS(=O)(=O)c2ccc(O)c([N+](=O)[O-])c2)cc1,/,/,/,-0.99,/,/,0.081
COc1ccc(C2=CC(=O)OC3(CCCCC3)O2)cc1,1,-2.4*,4,0.76,i,-1.5,0.062*
Cc1ccc(C(C)C)c(OCC(=O)Nc2ccccc2N2CCN(C)CC2)c1,12,-2.9*,5,-3.1,i,-1.3,0.066*
O=C1C=CC(O)(c2cc(=O)c3c(O)cc(O)cc3o2)C=C1,0,-3.1,3,?,i,0.1,/
O=C(Nc1nccs1)c1cc(Cl)nc2ccccc12,/,/,/,-0.14,/,/,0.078
Cc1ccccc1N1C(=O)c2sc3nc4c(c(=O)n3c2C1=O)CCC4,0,-3.1*,-1,-0.04,i,-2.4,0.078
O=C(Oc1cccc(/C=N/Nc2nc(Nc3ccccc3)nc(N3CCOCC3)n2)c1)c1ccco1,1,-0.31,-3,-1.5,i,-1.5,/
